High-throughput results: PubChem BioAssay, Johns Hopkins Ion Channel Center
hERG protect – hERG (human) protection from proarrhythmic block; AID 1511; Q12809; CHO-hERG, FluxOR thallium flux, dofetilide IC70 present; 310,000 tested, 0.51% active; activation (rescue from dofetilide block), less the hit threshold, % at 10 µM;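 active means activation above the mean of controls blocked by dofetilide plus 5 SD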;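 further: thallium influx through hERG after potassium depolarization seen as dye fluorescence rise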
KCNQ1 pot – potentiates or activates the human KCNQ1 potassium channel; B-score at 10 µM; P51787; CHO-K1 KCNQ1, thallium flux FluxOR fluorescence; stronger effect = higher value; 310,000 tested, 0.35% active;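 active means fluorescence ratio B-score, a plate-corrected score, at least three library SD, with initial intensity B-score within 5 SD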
Target sequence (P51787 whole entry, looked up): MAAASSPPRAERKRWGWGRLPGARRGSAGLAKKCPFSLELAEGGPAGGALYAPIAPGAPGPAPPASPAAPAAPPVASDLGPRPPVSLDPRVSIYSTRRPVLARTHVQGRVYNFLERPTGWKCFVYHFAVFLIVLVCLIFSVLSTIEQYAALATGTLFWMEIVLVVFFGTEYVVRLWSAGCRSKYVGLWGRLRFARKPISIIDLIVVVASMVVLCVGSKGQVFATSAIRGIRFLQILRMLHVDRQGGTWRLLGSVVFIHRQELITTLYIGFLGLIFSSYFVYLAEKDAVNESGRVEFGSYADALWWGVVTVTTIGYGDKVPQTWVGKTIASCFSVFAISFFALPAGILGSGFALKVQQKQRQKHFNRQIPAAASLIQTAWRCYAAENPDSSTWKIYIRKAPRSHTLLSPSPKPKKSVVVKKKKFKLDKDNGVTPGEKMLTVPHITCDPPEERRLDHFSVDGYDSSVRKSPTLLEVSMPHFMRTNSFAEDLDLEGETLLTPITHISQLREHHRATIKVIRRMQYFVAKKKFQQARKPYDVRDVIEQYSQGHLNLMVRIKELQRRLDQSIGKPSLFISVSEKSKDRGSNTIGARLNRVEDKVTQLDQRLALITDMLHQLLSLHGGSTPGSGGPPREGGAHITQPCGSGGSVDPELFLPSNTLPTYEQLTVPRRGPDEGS
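Assay system: CHO-K1 cells stably expressing KCNQ1. Medium: assay buffer for compound exposure, DMSO matched across wells. Timing: 37 °C overnight plating, 90-min dark dye load, 20-min compound pretreatment. Signal: kinetic FluxOR fluorescence, 10 s baseline plus 110 s post-stimulus.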
KCNK9 inh – blocks the human KCNK9 two-pore domain potassium channel; Q9NPC2; AID 488922; 310,000 tested, 1.2% active; B-score at 10 µM; HEK293 KCNK9, FluxOR thallium flux fluorescence; stronger effect = lower value;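 active means ratio B-score over 3 SD below the library mean, with starting fluorescence within 5 SD of its mean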;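 further: negative B-score means less thallium flux so channel inhibition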
KCNK3 inh – human KCNK3 channel inhibition, primary screen | O14649 | 340,000 tested, 0.84% active | B-score at 10 µM | AID 602410 | CHO-KCNK3 thallium flux, FluxOR fluorescence; stronger effect = lower value;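 active means B-score under library mean minus 4 SD, starting fluorescence ratio at most library mean plus 5 SD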;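 further: more negative B-score means stronger inhibition of thallium flux through KCNK3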
KCNQ1 block – human KCNQ1 channel inhibition. P51787. CHO-K1 KCNQ1, FluxOR thallium flux fluorescence; stronger effect = higher value. B-score at 10 µM. 310,000 tested, 1.3% active. AID 2642;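 active means compounds whose thallium flux B-score, printed positive for inhibition, exceeds three library SD while starting fluorescence stays within three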;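 further: channel opened by potassium depolarization with thallium stimulus after 20 min compound exposure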
KCNK9 block conf – confirmation of human KCNK9 potassium channel inhibitors | 4,900 tested, 43% active | inhibition, % at 10 µM | AID 492992 | shares compounds with KCNK9 inh | HEK293 KCNK9 cells, FluxOR thallium flux fluorescence;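 active means thallium signal inhibited by more than 5 SD of the compound-free buffer control wells, on both duplicate plates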
Kir21 sel – tests whether KCNK9 modulators also affect mouse Kir2.1; shares compounds with KCNK9 inh; Kir2.1 cells, FluxOR thallium flux fluorescence; inhibition, % at 10 µM; 4,900 tested, 4% active;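 active means thallium signal drop more than 5 SD beyond the mean of the no-compound control wells, seen in both duplicate plates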;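 further: signal is fluorescence rise after thallium addition divided by baseline fluorescence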
HEK293 Tl ctr – non-induced cell nonspecific activity of KCNK9 modulators; non-induced KCNK9-HEK293, FluxOR thallium flux; shares compounds with KCNK9 inh; 4,900 tested, 40% active; inhibition, % at 10 µM; AID 492997;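 active means thallium signal drop beyond 5 SD of the untreated control mean, on both duplicate plates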
Each line names hits and unclear results; the compound was inactive in the other large screens (follow-up assays come after a bar, where shown). The list is not random: actives were taken first. Their share in the collection is about 3.1%.

Cc1cc(NCCOCCO)n2c(nc3ccccc32)c1C#N	KCNK9 inh -13.9 | KCNK9 block conf 35.5% | Kir21 sel inactive | HEK293 Tl ctr inactive
Cn1c(=O)c2c(SCC(=O)Nc3ccc4c(c3)OCCO4)nc(CC(C)(C)C)nc2n(C)c1=O	none | KCNK9 block conf inactive | Kir21 sel inactive | HEK293 Tl ctr inactive
CCCC(=O)OC(C(=O)Nc1cc(C(F)(F)F)ccc1Cl)c1ccccc1 (stereo not given)	KCNK9 inh -12.7 | KCNK9 block conf 46.5% | Kir21 sel inactive | HEK293 Tl ctr 45.5%
O=C(CCS(=O)(=O)Cc1ccccc1F)N1CCc2ccccc2C1	none
N#C/C(=C/c1ccc(N2CCCCCC2)o1)c1cccc(F)c1	KCNK9 inh -15, KCNK3 inh -13, KCNQ1 block 9 | KCNK9 block conf 74% | Kir21 sel inactive | HEK293 Tl ctr 71%
CC(=O)N1CCc2cc(S(=O)(=O)CCC(=O)NCCc3ccc(Cl)cc3)ccc21	none
O=C(/C=C1\NC2(CCCC2)Cc2ccccc21)C(=O)N/N=C/c1ccccc1O	none
O=C(COc1ccc(Br)cc1)N1CCc2ccccc2C1	none
Cc1ccc(C23CC4CC(CC(CC(=O)N5CCOCC5)(C4)C2)C3)cc1	none | KCNK9 block conf inactive | Kir21 sel inactive | HEK293 Tl ctr inactive
CCOC(=O)CN(C(=O)COc1nc(-c2ccccc2)cc(C)c1C#N)c1ccccc1C	none | KCNK9 block conf inactive | Kir21 sel inactive | HEK293 Tl ctr inactive
O=C(Cc1cccc(NC(=O)C2CCCN(C(=O)CCc3ccccc3)C2)c1)Nc1ccc(C(=O)N2CCCCC2)cc1 (stereo not given)	none (no result: hERG protect, KCNQ1 pot, KCNK9 inh, KCNQ1 block)
CC(C)[C@H](NC(=O)c1ccccc1Cl)C(=O)Nc1nc(-c2ccccn2)cs1	KCNK9 inh -9.3 | KCNK9 block conf 42% | Kir21 sel inactive | HEK293 Tl ctr 34%
CC(C)(C)OC(=O)N(Cc1ccccc1)Cc1ccc(OCc2cccc(NC(=O)C3CC3)c2)cc1	none (no result: hERG protect, KCNQ1 pot, KCNK9 inh, KCNQ1 block)
CCCn1c(=O)c(C(=O)Nc2cccc(C)n2)c(O)c2ccccc21	KCNK9 inh -10 | KCNK9 block conf inactive | Kir21 sel inactive | HEK293 Tl ctr 29%
CSCCC(NC(=O)c1ccccc1Br)C(=O)NNC(=O)c1cc(C)oc1C (stereo not given)	none (no result: hERG protect, KCNQ1 pot, KCNK9 inh, KCNQ1 block)
O=C(COC(=O)c1cccc([N+](=O)[O-])c1)Nc1ccc(Cl)cn1	none
COc1ccccc1NCC(=O)NC(=O)NC1CCCCC1	none (no result: hERG protect, KCNQ1 pot, KCNK9 inh, KCNQ1 block)
C#CCNC(=O)C1=C[C@@H](C)[C@H](CCCO)[C@@H](OCC)O1	none
O=C(O)c1ccc(CSc2nc(-c3ccc(Cl)cc3)cc(C(F)(F)F)n2)cc1	none
COc1ccc(CCNC(=O)C2c3ccccc3C(=O)N2CCC(C)C)cc1OC (stereo not given)	none
O=C1C(=O)N(C2CCS(=O)(=O)C2)C(c2cccc(O)c2)/C1=C(/O)c1ccc(Cl)cc1 (stereo not given)	none
Cc1ccc(C)c(OCC(=O)N(Cc2nnc(-c3ccccc3Cl)o2)C2CC2)c1	none | KCNK9 block conf inactive | Kir21 sel inactive | HEK293 Tl ctr inactive
Fc1ccc(Cn2nnnc2C(c2ccc(Cl)cc2)N2CCSCC2)cc1 (stereo not given)	KCNK9 inh -9.4 | KCNK9 block conf 40% | Kir21 sel inactive | HEK293 Tl ctr 44%
CCN(CC(=O)Nc1ccc(NC(C)=O)cc1)CC(=O)Nc1cc(C)on1	none (no result: hERG protect, KCNQ1 pot, KCNK9 inh, KCNQ1 block)
CCn1cc(SCC(=O)N2CCc3ccccc32)c2ccccc21	none | KCNK9 block conf inactive | Kir21 sel 40% | HEK293 Tl ctr inactive
CC(NC(=O)N1CCOCC1)c1ccccc1 (stereo not given)	none
CC(=O)Oc1cccc2c1C(=O)C1CC=CC(OC(C)=O)C1C2=O (stereo not given)	none (no result: hERG protect, KCNQ1 pot, KCNK9 inh, KCNQ1 block)
Oc1ccc(Cl)cc1Cc1cc(Cl)ccc1O	KCNK9 inh -14 | KCNK9 block conf 58.5% | Kir21 sel inactive | HEK293 Tl ctr 35.0%
C[n+]1cccc(/C=N/Nc2nc(Cl)c(C#N)c(Cl)c2Cl)c1	none | KCNK9 block conf inactive | Kir21 sel inactive | HEK293 Tl ctr inactive
O=C(OC(C(=O)Nc1cc(Cl)cc(Cl)c1)c1ccccc1)C1=COCCO1 (stereo not given)	none
O=C1NC[C@H](Cc2ccccc2)N(CC2CCN(CC3CCCC3)CC2)C1=O	none (no result: hERG protect, KCNQ1 pot, KCNK9 inh, KCNQ1 block)
O=C(Cc1ccc([N+](=O)[O-])cc1)Nc1nccs1	KCNK9 inh -20 | KCNK9 block conf inactive | Kir21 sel inactive | HEK293 Tl ctr inactive
CCCCCCCCCC(=O)NNC(=O)c1c(O)c2ccccc2n(CCC)c1=O	none
CCn1c(C(=O)N2CCCC(C(=O)NCCCc3ccccc3)C2)cc2sccc21 (stereo not given)	none | KCNK9 block conf inactive | Kir21 sel inactive | HEK293 Tl ctr inactive
CC(CCc1ccccc1)NS(=O)(=O)c1ccccc1F (stereo not given)	none
CC(=O)Nc1ccc(Oc2ccc(S(=O)(=O)N3CCCC3)cn2)cc1	none (no result: hERG protect, KCNQ1 pot, KCNK9 inh, KCNQ1 block)
CCOc1ccccc1C1N=C(c2ccc(OC)cc2)CC(c2ccccc2O)N1 (stereo not given)	none | KCNK9 block conf inactive | Kir21 sel inactive | HEK293 Tl ctr inactive
CCOc1ccc(/C=C2\SC(=S)N(N3C(=O)C4CC4C3=O)C2=O)cc1 (stereo not given)	none
CC(NC(=O)CSc1ccc(S(=O)(=O)N2CCOCC2)cn1)c1ccc(Cl)cc1Cl (stereo not given)	none (no result: hERG protect, KCNQ1 pot, KCNK9 inh, KCNQ1 block)
CCOC(=O)C1CCN(Cc2cc(=O)oc3c(C)c(C)ccc23)CC1	none | KCNK9 block conf inactive | Kir21 sel inactive | HEK293 Tl ctr inactive
COc1ccc(CNC(=O)COC(=O)c2ccc(S(=O)(=O)N3CCOCC3)cc2)cc1	none (no result: hERG protect, KCNQ1 pot, KCNK9 inh, KCNQ1 block)
Cc1ccc(-n2c(SCC3CCCCO3)nnc2-c2ccco2)cc1 (stereo not given)	none
CC1(C)C(C=C(Cl)Cl)C1C(=O)N1CCN(Cc2ccccc2)CC1 (stereo not given)	none
Clc1cccc(C2CCN(Cc3nc(COc4ccccc4)no3)C2)c1 (stereo not given)	none | KCNK9 block conf inactive | Kir21 sel inactive | HEK293 Tl ctr inactive
CC(C)c1nc2oc3c(N(C)CCO)ncnc3c2c2c1CCC2	none
CC1=NOC(=O)/C1=C\c1ccc(-c2ccc(Cl)cc2Cl)o1	none | KCNK9 block conf inactive | Kir21 sel inactive | HEK293 Tl ctr inactive
N#C/C(=C/c1ccc(N2CCCCCC2)o1)c1ccc(F)cc1	KCNK9 inh -9.3, KCNK3 inh -11 | KCNK9 block conf 58% | Kir21 sel inactive | HEK293 Tl ctr 70%
O=C(CSc1ncn[nH]1)N1N=C2/C(=C/c3ccccc3)CCCC2C1c1ccccc1 (stereo not given)	KCNK9 inh -12 | KCNK9 block conf 52% | Kir21 sel inactive | HEK293 Tl ctr 33%
CCn1c(SCc2ccc(C#N)cc2)nnc1-c1ccc(S(=O)(=O)N2CCCCC2)cc1	none
Cc1cc(O)ccc1C1(c2ccc(O)cc2C)OC(=O)c2ccccc21	KCNK9 inh -12.9 | KCNK9 block conf 44.5% | Kir21 sel inactive | HEK293 Tl ctr inactive
O=C(Nc1cccc(Cl)c1)N1CCN(C2c3ccccc3-c3ccccc32)CC1	none
